Compound activity as filed in PubChem.
Hits are enriched below; roughly 2.3% of the tested compounds scored in any of these assays.
TRPC6 act = activates the mouse TRPC6 cation channel. actives 0.13% (n = 310,000). HEK293-TRPC6 membrane potential dye fluorescence; stronger effect = higher value. B-score at 10 µM. Q61143. AID 2550;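 active = B-score of the integrated fluorescence ratio above library mean plus 3 SD, and starting fluorescence ratio within library mean plus 5 SD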;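 note: higher score means more depolarization so channel activation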
TRPC4 PAM = allosteric potentiators of mouse TRPC4 channel; Q9QUQ5; actives 0.42% (n = 310,000); B-score at 10 µM; AID 2227; HEK293 TRPC4beta/mu-opioid, DAMGO EC20, Fluo-4 Ca2+ flux; stronger effect = higher value;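 active = B-score of calcium response area above 5 SD of library B-scores, with initial fluorescence ratio within 5 SD of library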;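 note: B-score of integrated fluorescence ratio over time as area under calcium response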
Target sequence (Q9QUQ5 whole entry, looked up): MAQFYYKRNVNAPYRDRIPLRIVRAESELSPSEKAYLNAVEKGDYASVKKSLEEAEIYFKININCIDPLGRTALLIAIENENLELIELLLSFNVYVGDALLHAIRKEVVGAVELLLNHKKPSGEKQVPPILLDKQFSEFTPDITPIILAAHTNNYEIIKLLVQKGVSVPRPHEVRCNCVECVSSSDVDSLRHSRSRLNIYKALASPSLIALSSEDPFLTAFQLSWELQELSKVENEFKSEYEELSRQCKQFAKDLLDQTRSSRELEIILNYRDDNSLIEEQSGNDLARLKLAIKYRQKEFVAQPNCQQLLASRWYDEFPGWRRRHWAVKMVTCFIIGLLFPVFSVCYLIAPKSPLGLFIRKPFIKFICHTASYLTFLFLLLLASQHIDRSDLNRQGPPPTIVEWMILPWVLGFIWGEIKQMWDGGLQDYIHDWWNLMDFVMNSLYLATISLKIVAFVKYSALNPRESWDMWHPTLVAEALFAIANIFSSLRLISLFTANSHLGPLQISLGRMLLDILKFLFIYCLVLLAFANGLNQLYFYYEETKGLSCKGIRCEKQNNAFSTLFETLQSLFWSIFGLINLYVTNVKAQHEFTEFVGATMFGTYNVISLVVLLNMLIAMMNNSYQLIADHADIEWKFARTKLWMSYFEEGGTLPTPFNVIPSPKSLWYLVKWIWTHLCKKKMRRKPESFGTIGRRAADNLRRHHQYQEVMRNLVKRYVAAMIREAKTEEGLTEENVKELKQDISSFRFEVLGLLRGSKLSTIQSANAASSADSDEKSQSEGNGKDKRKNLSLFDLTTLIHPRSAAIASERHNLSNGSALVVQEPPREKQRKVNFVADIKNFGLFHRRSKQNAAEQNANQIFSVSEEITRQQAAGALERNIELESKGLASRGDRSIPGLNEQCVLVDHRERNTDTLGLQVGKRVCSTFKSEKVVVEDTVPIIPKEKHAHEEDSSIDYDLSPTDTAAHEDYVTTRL
TRPC4 agonist = activators of mouse TRPC4 channel; Q9QUQ5; HEK293 TRPC4beta/mu-opioid, Fluo4 calcium fluorescence; stronger effect = higher value; B-score at 10 µM; actives 0.49% (n = 310,000);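 active = B-score above 5 SD of library B-scores, and initial fluorescence ratio not above library mean plus 5 SD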;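 note: positive B-score marks a calcium rise read as TRPC4 activation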
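Assay system: HEK293 cells stably co-expressing mouse TRPC4beta and mu-opioid receptor / Timing: Fluo4 dye loading 45 min at room temperature, 110 s recording / Signal: Fluo4 calcium-sensitive dye fluorescence, kinetic, 1 Hz baseline / Read-out: integrated baseline-normalised fluorescence ratio, converted to per-well B score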
TRPC4 inh = inhibitors of mouse TRPC4 channel. actives 0.39% (n = 300,000). HEK293 TRPC4beta/mu-opioid, DAMGO-evoked Fluo4 calcium flux; stronger effect = lower value. B-score at 10 µM;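 active = B-score over 3 SD under the library average, no early fluorescence shift, positive overall ratio signal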
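Assay system – HEK293 line stably carrying TRPC4beta and mu-opioid receptor · Doses – single dose · Detection – Fluo4 calcium-dye fluorescence, kinetic read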
TRPC6 inh = inhibitors of mouse TRPC6 channel; Q61143; actives 1.1% (n = 310,000); B-score at 10 µM; HEK293-TRPC6, membrane potential dye, ACh-evoked depolarization; stronger effect = lower value;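 active = B-score under library mean minus 3 SD, initial fluorescence not abnormally high, positive integrated signal ratio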;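 note: B-score derived from integrated fluorescence ratio over the kinetic read; more negative B-score means stronger inhibition of depolarization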
TRPC4 spec 2 = mouse TRPC4 off-target activity of TRPC6 inhibitors, second screen. shares compounds with TRPC6 inh. HEK293 TRPC4/MOR, membrane potential dye fluorescence; channel activated by saturating DAMGO dose. inhibition, % at 10 µM. actives 42% (n = 920). AID 2776;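 active = compounds whose fluorescence signal differed from control wells by over 3 SD, either direction, in both duplicate plates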
TRPC4 spec = mouse TRPC4 off-target activity of TRPC6 inhibitors; shares compounds with TRPC6 inh; HEK293 TRPC4/mu-opioid, membrane potential fluorescence; activity change, negative = inhibition, % at 10 µM; actives 61% (n = 920); AID 2777;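 active = rise or fall in signal beyond 3 SD of buffer-only wells in both replicate plates, either sign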;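 note: integrated kinetic ratio of fluorescence range over baseline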
HEK293 MPD ctr 2-1 = second counter-screen for TRPC6 inhibitors: parental HEK293 cells | shares compounds with TRPC6 inh | parental HEK293 membrane potential dye fluorescence; maximal acetylcholine challenge after compound addition | signal change vs control, % at 10 µM | actives 31% (n = 920);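 active = membrane potential signal moving either way by over 3 SD of the maximum-effect control, in both duplicate plates, meaning non-specific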
HEK293 MPD ctr-1 = checks TRPC6 inhibitor effects in parental HEK293 cells; shares compounds with TRPC6 inh; parental HEK293 membrane potential dye fluorescence; membrane potential signal change, % at 10 µM; actives 60% (n = 920); AID 2780;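 active = membrane potential signal shifting up or down by more than 3 SD of buffer-only wells, on both duplicate plates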
HEK293 MPD ctr-2 = parental HEK293 nonspecific activity of TRPC6 modulators. shares compounds with TRPC6 inh. membrane potential dye fluorescence. membrane potential signal change, % at 10 µM. actives 51% (n = 2,400). AID 488924;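 active = membrane potential signal moves up or down beyond 5 SD from buffer-only wells, on both duplicate plates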
HEK293 MPD ctr 2-2 = parental HEK293 nonspecific activity of TRPC6 modulators, second screen; inhibition, % at 10 µM; actives 14% (n = 2,400); shares compounds with TRPC6 inh; AID 488926; membrane potential dye fluorescence; after compound, maximal acetylcholine stimulation;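 active = membrane potential signal drops by more than 5 SD from the mean control signal, in both duplicate plates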;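 note: plate controls were acetylcholine ECmax control wells for no effect and buffer only wells for full effect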
TRPC4 ctr mod = selectivity of TRPC6 modulators against mouse TRPC4 | shares compounds with TRPC6 inh | HEK293 TRPC4/mu-opioid, membrane potential fluorescence | percent change from control (negative = decrease, positive = increase), % at 10 µM | actives 69% (n = 2,400) | AID 488927;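 active = membrane potential signal moved up or down beyond 5 SD of buffer control wells, in both duplicate plates, actives on both sides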;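 note: plate controls were assay buffer wells for no effect and DAMGO maximal-effect wells for full effect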
TRPC4/MOR inh 2 = second check of whether TRPC6 modulators also affect mouse TRPC4; shares compounds with TRPC6 inh; HEK293 TRPC4/mu-opioid, membrane potential dye fluorescence; stimulated with maximal-effect DAMGO; inhibition, % at 10 µM; actives 55% (n = 2,400);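 active = drop in membrane potential signal beyond 5 SD of the control wells in both duplicate plates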;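 note: TRPC4 counter screen for TRPC6 hits run under conditions tuned for TRPC6 not TRPC4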
TRPC6 inh conf = confirmation of mouse TRPC6 inhibitors. actives 43% (n = 3,300). shares compounds with TRPC6 inh. HEK293-TRPC6, membrane potential dye, ACh-evoked depolarization. AID 488960. inhibition, % at 10 µM;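 active = fluorescence ratio falls more than 5 SD below the full-stimulation control mean, in both duplicate runs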;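 note: integrated fluorescence ratio of peak minus minimum over baseline after agonist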
TRPC6 act confirm = mouse TRPC6 activator confirmation; actives 11% (n = 2,800); HEK293-TRPC6 membrane potential dye fluorescence, FDSS; AID 488961; shares compounds with TRPC6 inh; activation, % at 10 µM;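 active = ratio signal rise beyond 5 SD above unstimulated control wells' mean, seen in both duplicate runs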;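 note: plate controls were buffer EC0 wells for no effect and acetylcholine ECmax response for full effect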
* = called active by the depositor; i = inactive; · = no result given; + = active, no number.

SMILES | TRPC6 act | TRPC4 PAM | TRPC4 agonist | TRPC4 inh | TRPC6 inh | HEK293 MPD ctr-2 | HEK293 MPD ctr 2-2 | TRPC4 ctr mod | TRPC4/MOR inh 2 | TRPC6 inh conf | TRPC6 act confirm | others
COc1ccc(C(=O)OCC2CC(c3ccccc3)=NO2)cc1OC (stereo unspecified) | i | i | i | i | -5.07* | i | i | i | i | i | i
CO/N=C/c1ccc(N2CCN(C(=O)c3ccc(F)cc3)CC2)c([N+](=O)[O-])c1 | i | i | i | i | i | · | · | · | · | · | ·
Cc1cccnc1NC(=O)c1c(O)c2ccccc2n(C)c1=O | i | i | i | i | -6.92* | · | · | · | · | i | i | TRPC4 spec 2=i;TRPC4 spec=-13.0%*;HEK293 MPD ctr 2-1=i;HEK293 MPD ctr-1=-144.5%*
S=C(NCCC(c1ccccc1)c1ccccc1)Nc1cccc(Cl)c1 | i | i | i | i | i | · | · | · | · | · | ·
CCOc1c(Cl)cc(CNC(C)(C)CC(C)(C)C)cc1OC | i | i | i | i | -5.14* | 175.5%* | 85.5%* | 36.5%* | 75.0%* | 63.0%* | ·
Nc1[nH]n2c(=O)cc(-c3ccccc3)nc2c1N=Nc1ccc(S(N)(=O)=O)cc1 | i | i | i | i | i | · | · | · | · | · | ·
CN(C)S(=O)(=O)c1ccc(C(=O)NCCSc2ccccc2)cc1 | i | i | i | i | i | · | · | · | · | · | ·
O=C(c1cc(-c2ccccc2Cl)nc2ccccc12)N1CCC1 | i | i | i | i | i | · | · | · | · | · | ·
Cc1nc2nc(-c3ccc(Cl)cc3)nn2c(C)c1Cl | i | i | i | i | i | · | · | · | · | · | ·
CCCOc1ccc(NC(=O)CC2C(=O)N(Cc3ccccc3)C(=S)N2Cc2cccs2)cc1 (stereo unspecified) | i | i | i | i | i | · | · | · | · | · | ·
CC1CCN(CC(=O)Nc2ccc(N3CCCCCC3)cc2)CC1 | i | i | i | i | -5.37* | i | i | -17.0%* | 38.5%* | i | i
O=C(CSc1nnc(-c2ccccn2)n1Cc1ccccc1)NC1CCCC1 | i | i | i | i | i | · | · | · | · | · | ·
C=CCn1c(=N)n(CC(=O)c2ccc(Br)s2)c2ccccc21 | i | i | i | i | -8.03* | · | · | · | · | 64.5%* | i | TRPC4 spec 2=13.0%*;TRPC4 spec=16.9%*;HEK293 MPD ctr 2-1=i;HEK293 MPD ctr-1=i
Cc1ccc(-c2csc(=Nc3cccnc3)n2CCCn2ccnc2)cc1C | i | i | i | i | -5.43* | 105.5%* | i | 15.0%* | 65.0%* | 43.5%* | ·
Cc1nn(-c2ccc(N3CCCCC3)nn2)c(C)c1CCC(=O)Nc1cc(F)ccc1F | i | i | i | i | i | · | · | · | · | · | ·
CC(C)C(Sc1nc(-c2ccccc2)cc(-c2ccccc2)c1C#N)C(=O)O (stereo unspecified) | 13.3* | i | i | i | i | 355.0%* | i | 66.5%* | i | i | 126.0%*
C/C(=C\c1ccco1)CN1CCN(Cc2ccc(C)o2)C(CCO)C1 (stereo unspecified) | i | i | i | i | i | · | · | · | · | · | ·
COc1ccc2nc(C)cc(Nc3ccc(C)cc3)c2c1 | i | i | i | -7* | -6.62* | · | · | · | · | 68.4%* | i | TRPC4 spec 2=42.5%*;TRPC4 spec=-25.9%*;HEK293 MPD ctr 2-1=i;HEK293 MPD ctr-1=-272.5%*
Cc1ccc(CN(C(=O)Cc2cccs2)C(C(=O)NC2CCCC2)c2ccncc2)cc1 (stereo unspecified) | i | i | i | i | i | · | · | · | · | · | ·
COC(CNC(=O)c1ccc2c(c1)ncn2-c1ccc(F)cc1F)OC | i | i | i | i | -5.01* | i | i | 40.0%* | 72.0%* | i | ·
CCNC(=O)NC1c2ccccc2CSc2ccccc21 (stereo unspecified) | i | i | i | i | i | · | · | · | · | · | ·
CCSc1ccc2cc(OC)ccc2[n+]1CC | i | i | i | i | -7.61* | · | · | · | · | 61.5%* | i | TRPC4 spec 2=76.0%*;TRPC4 spec=-20.9%*;HEK293 MPD ctr 2-1=39.0%*;HEK293 MPD ctr-1=-313.5%*
Cc1ccccc1C(=O)NNC(=O)CSc1nc2ccccc2c(=O)[nH]1 | i | i | i | i | i | · | · | · | · | · | ·
Cc1ccc(C(=O)c2ccccc2C(=O)OCC(=O)Nc2cccc([N+](=O)[O-])c2)cc1 | i | i | i | i | -6.49* | i | i | i | i | i | i
CC(C)Sc1nc2c(c(=O)[nH]c(=O)n2C)n1CC(O)COc1ccccc1 (stereo unspecified) | i | i | i | i | -5.79* | i | i | 10.5%* | i | 66.0%* | i
COc1cc(OC)c(C(=O)Nc2ccncc2)cc1OC | i | i | i | i | -5.09* | i | 72.5%* | -8.5%* | 36.0%* | 45.5%* | i
Cc1cc(C)c2nc(C)cc(Nc3ccc(C(=O)N(C)C)cc3)c2c1 | i | i | i | i | -5.37* | -114.5%* | i | -22.5%* | i | i | i
Cc1cn2c(N)c(C=C3C=C(Cl)C(=O)C(Cl)=C3)c(=O)nc2s1 | 82.6* | i | i | i | i | + | 198.5%* | 360.5%* | i | i | 429.5%*
CCc1c(C)c(C#N)c2nc3ccccc3n2c1Cl | i | i | i | i | i | · | · | · | · | · | ·
